Source: the array DNA melting data of Ke et al. (doi:10.1101/2024.01.08.574731)

Assays:
[1] = melting temperature; fluorescence melt of hairpins on a sequencing array, two-state fit, raised by 9.35 °C to match UV melts; conditions: sodium 0.088 M
In short: (§1)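 With Cy3 and quencher oligos annealed, library hairpins on a sequenced MiSeq flow cell were imaged for Cy3 fluorescence in 50 mM Na-HEPES pH 8.0, 25 mM NaCl, in 2.5 °C steps up to 60 °C. Melting temperature and folding enthalpy were derived from bootstrapped two-state fits of signals normalised to pre-quench Cy3 and to control constructs. Four replicates were combined by inverse variance, with fitted temperatures raised by 9.35 °C to match UV melts.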

[2] = folding enthalpy; higher = less favourable; fluorescence melt of hairpins on a sequencing array, two-state fit; conditions: sodium 0.088 M
In short: as §1

## GAACTCGGAAACGAGTTC (((((((....)))))))
[1]
  Tm: 67 °C
[2]
  folding enthalpy: -40.9 kcal/mol

## GAACTGACGAAAGTCTTC (((..(((....))))))
[1]
  Tm: 23.7 °C
[2]
  folding enthalpy: -8.83 kcal/mol

## GAAGACCCGAAAGGGTTC (((..(((....))))))
[1]
  Tm: 32.6 °C
[2]
  folding enthalpy: -8.91 kcal/mol

## GAAGACCGAAAGGTTTTC (((.(((....))).)))
[1]
  Tm: 47.9 °C
[2]
  folding enthalpy: -27.4 kcal/mol

## GAAGACGAAAGTCAGTTC ((((((....)))..)))
[1]
  Tm: 24 °C
[2]
  folding enthalpy: -15 kcal/mol

## GAAGACGAAAGTCGGTTC ((((((....)))..)))
[1]
  Tm: 34.4 °C
[2]
  folding enthalpy: -12.8 kcal/mol

## GAAGACGGAAACATCTTC (((((.(....).)))))
[1]
  Tm: 29.8 °C
[2]
  folding enthalpy: -20 kcal/mol

## GAAGACGGAAACGTCCTC ((.((((....)))).))
[1]
  Tm: 35.9 °C
[2]
  folding enthalpy: -11.9 kcal/mol

## GAAGACGGAAACGTTTTC (((.(((....))).)))
[1]
  Tm: 41.1 °C
[2]
  folding enthalpy: -32.6 kcal/mol

## GAAGAGCCGAAAGGCTTC (((..(((....))))))
[1]
  Tm: 31.6 °C
[2]
  folding enthalpy: -9.43 kcal/mol

## GAAGAGGGAAACCTCCTC ((.((((....)))).))
[1]
  Tm: 26.4 °C
[2]
  folding enthalpy: -14.9 kcal/mol

## GAAGAGGGAAACCTCTCC (.(((((....))))).)
[1]
  Tm: 34.2 °C
[2]
  folding enthalpy: -12.5 kcal/mol

## GAAGAGGGAAACCTCTTC (((((((....)))))))
[1]
  Tm: 55.3 °C
[2]
  folding enthalpy: -33.5 kcal/mol

## GAAGATCCGAAAGGATTC (((..(((....))))))
[1]
  Tm: 31.3 °C
[2]
  folding enthalpy: -12.6 kcal/mol

## GAAGCACGAAAGTGGTTC (((.(((....))).)))
[1]
  Tm: 61.3 °C
[2]
  folding enthalpy: -31.6 kcal/mol

## GAAGCAGGAAACTACTTC ((((.((....)).))))
[1]
  Tm: 31.7 °C
[2]
  folding enthalpy: -19 kcal/mol

## GAAGCAGGAAACTGCCTC ((.((((....)))).))
[1]
  Tm: 34.5 °C
[2]
  folding enthalpy: -13.2 kcal/mol

## GAAGCCGAAAGGCCGTTC ((((((....)))..)))
[1]
  Tm: 26.6 °C
[2]
  folding enthalpy: -6.55 kcal/mol

## GAAGCCGAAAGGCTTTC ((((((....))).)))
[1]
  Tm: 54.2 °C
[2]
  folding enthalpy: -11.1 kcal/mol

## GAAGCGAAAGCTTC (((((....)))))
[1]
  Tm: 68.1 °C
[2]
  folding enthalpy: -25.7 kcal/mol

## GAAGCGCGAAAGCGTTC (((.(((....))))))
[1]
  Tm: 41.2 °C
[2]
  folding enthalpy: -10.6 kcal/mol

## GAAGCGGGAAACCGCCTC ((.((((....)))).))
[1]
  Tm: 36.7 °C
[2]
  folding enthalpy: -10.8 kcal/mol

## GAAGCGGGAAACCGCTCC (.(((((....))))).)
[1]
  Tm: 42.5 °C
[2]
  folding enthalpy: -10.3 kcal/mol

## GAAGGAGAAATCCTTC ((((((....))))))
[1]
  Tm: 46.3 °C
[2]
  folding enthalpy: -26.8 kcal/mol

## GAAGGCCGAAAGGCATTC (((.(((....))).)))
[1]
  Tm: 62.6 °C
[2]
  folding enthalpy: -24.2 kcal/mol

## GAAGGCGGAAACACCTTC (((((.(....).)))))
[1]
  Tm: 42.7 °C
[2]
  folding enthalpy: -30.9 kcal/mol

## GAAGGCGGAAACGCTTTC (((.(((....))).)))
[1]
  Tm: 48.2 °C
[2]
  folding enthalpy: -24.9 kcal/mol

## GAAGGGCGAAAGCCATTC (((.(((....))).)))
[1]
  Tm: 57.1 °C
[2]
  folding enthalpy: -22.2 kcal/mol

## GAAGGGCGAAAGCCTTC (((.(((....))))))
[1]
  Tm: 50.8 °C
[2]
  folding enthalpy: -14.3 kcal/mol

## GAAGGGGAAACCCTTC ((((((....))))))
[1]
  Tm: 53.8 °C
[2]
  folding enthalpy: -28.6 kcal/mol

## GAAGGTGGAAACACCTCC (.(((((....))))).)
[1]
  Tm: 40.8 °C
[2]
  folding enthalpy: -12.3 kcal/mol

## GAAGTAGGAAACCACTTC (((((.(....).)))))
[1]
  Tm: 34.8 °C
[2]
  folding enthalpy: -24.7 kcal/mol

## GAAGTAGGAAACTACTCC (.(((((....))))).)
[1]
  Tm: 32.5 °C
[2]
  folding enthalpy: -11.4 kcal/mol

## GAAGTAGGAAACTACTTC (((((((....)))))))
[1]
  Tm: 52.5 °C
[2]
  folding enthalpy: -42.6 kcal/mol

## GAAGTCGGAAACGACTTC (((((((....)))))))
[1]
  Tm: 66 °C
[2]
  folding enthalpy: -36.4 kcal/mol

## GAAGTCGGAAACGGCTTC ((((.((....)).))))
[1]
  Tm: 54.5 °C
[2]
  folding enthalpy: -39.7 kcal/mol

## GAAGTGCGAAAGCAGTTC (((.(((....))).)))
[1]
  Tm: 57.5 °C
[2]
  folding enthalpy: -33.5 kcal/mol

## GAAGTGCGAAAGCATTTC (((.(((....))).)))
[1]
  Tm: 51 °C
[2]
  folding enthalpy: -23.5 kcal/mol

## GAAGTGGAAACACTTC ((((((....))))))
[1]
  Tm: 54 °C
[2]
  folding enthalpy: -33.7 kcal/mol

## GAAGTGGGAAACCACCTC ((.((((....)))).))
[1]
  Tm: 32.2 °C
[2]
  folding enthalpy: -13.7 kcal/mol

## GAAGTTGAAAAACTTC ((((((....))))))
[1]
  Tm: 48.5 °C
[2]
  folding enthalpy: -28.1 kcal/mol

## GAAGTTGGAAACGATTTC (((.(.(....).).)))
[1]
  Tm: 36.7 °C
[2]
  folding enthalpy: -20.9 kcal/mol

## GAATAACGAAAGTTCTTC (((.(((....))).)))
[1]
  Tm: 32.2 °C
[2]
  folding enthalpy: -20.7 kcal/mol

## GAATAACGAAAGTTGTTC (((.(((....))).)))
[1]
  Tm: 45.5 °C
[2]
  folding enthalpy: -31 kcal/mol

## GAATAAGCGAAAGCTTTC (((..(((....))))))
[1]
  Tm: 25.7 °C
[2]
  folding enthalpy: -9.51 kcal/mol
